Test [1] relates to Mus musculus. Put plainly: Suppression of appetite in ddY mouse assessed as decrease in body weight gain at 200 nmol administered intranasally as single dose on day 0. Type of test: functional, organism-based. The following applies: route nas. The essentials:
(§1)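 Single i.n. dose (200 nmol) or saline vehicle given on day 0; mice housed individually, with body weight, food and water consumed recorded daily. N = 8 per group, mean ± SD; two-way repeated measures ANOVA followed by Tukey–Kramer test.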

The subject of test [2] is Mus musculus. Put plainly: Suppression of appetite in ddY mouse assessed as decrease in food consumption at 200 nmol administered intranasally as single dose on day 0 and measured on day 1. The note with it: route nas, time 1.0 day. In kind it is functional, organism-based. The procedure, abridged: as §1
Test [3] has as its system Mus musculus. The test can be described thus: Effect on water intake in ddY mouse at 200 nmol administered intranasally as single dose on day 0 and measured for 3 days. The following applies: route nas, time 3.0 day. Type of test: functional. The procedure, abridged: as §1
The subject of test [4] is Mus musculus. The test can be described thus: Suppression of appetite in ddY mouse assessed as body weight at 200 nmol administered intranasally on days 0 to 2 and measured for 3 days relative to day 0. The following applies: route nas, time 3 day. Type of test: functional. The procedure, abridged:
(§2)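 Daily i.n. dosing (200 nmol) or saline vehicle on days 0–2 in individually housed mice; body weight (relative to day 0), daily food intake and water intake recorded daily. N = 8, mean ± SD; two-way repeated measures ANOVA with Tukey–Kramer test.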

Test [5] relates to Mus musculus. The test can be described thus: Suppression of appetite in ddY mouse assessed as decrease in daily food intake at 200 nmol administered intranasally on day 0 to 2 and measured on days 1 to 3. In kind it is functional, organism-based. The following applies: route nas, time 3.0 day. The procedure, abridged: as §2
Test [6] deals with Mus musculus. The test can be described thus: Increase in water intake in ddY mouse at 200 nmol administered intranasally on days 0 to 2 and measured on days 4 to 5. Type of test: functional. The following applies: route nas, time 4-5 day. The essentials:
as §2

The test system of test [7] is Mus musculus. The test can be described thus: Induction of anxiety-like behaviour in ddY mouse assessed as decrease in inner ratio at 200 nmol administered intranasally and measured after 45 mins by open field test. In kind it is functional. The following applies: route nas. The essentials: (§3)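 Open field (40 × 40 × 50 cm) with video tracking at 45 min and 24 h after i.n. dosing (200 nmol); total distance, cumulative grooming time, and inner ratio (% time in central 20 × 20 cm zone) scored. N = 8, mean ± SD; two-way repeated measures ANOVA, Tukey–Kramer.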

Test [8] deals with Mus musculus. Put plainly: Induction of stress related behaviour in ddY mouse assessed as increase in cumulative grooming time at 200 nmol administered intranasally and measured after 45 mins by open field test. In kind it is functional. The following applies: route nas. The procedure, abridged:
as §3

Test [9] concerns Mus musculus. The test can be described thus: Effect on total distance travelled in ddY mouse at 200 nmol administered intranasally and measured after 45 mins by open field test. Type of test: functional. The note with it: route nas. The procedure, abridged:
as §3

In test [10] the test system is Mus musculus. Put plainly: Induction of anxiety-like behaviour in ddY mouse assessed as decrease in inner ratio at 200 nmol administered intranasally and measured after 24 hrs by open field test. In kind it is functional. The following applies: route nas. The procedure, abridged: as §3
Test [11] relates to Mus musculus. Put plainly: Induction of stress related behaviour in ddY mouse assessed as increase in cumulative grooming time at 200 nmol administered intranasally and measured after 24 hrs by open field test. Type of test: functional. The note with it: route nas. The procedure, abridged:
as §3

Test [12] deals with Mus musculus. Put plainly: Induction of anxiety-like behaviour in ddY mouse assessed as decrease in inner ratio at 200 nmol administered intranasally and measured after 3 hrs by open field test. The following applies: route nas. In kind it is functional.
Test [13] has as its system Mus musculus. Put plainly: Induction of stress related behaviour in ddY mouse assessed as increase in cumulative grooming time at 200 nmol administered intranasally and measured after 3 hrs by open field test. In kind it is functional. The note with it: route nas.
Test [14] concerns Mus musculus. The test can be described thus: Effect on total distance travelled in ddY mouse at 200 nmol administered intranasally and measured after 3 hrs by open field test. In kind it is functional. The note with it: route nas.
Test [15] has as its system Mus musculus. Put plainly: Suppression of plasma prolactin level in C57BL/6J mouse assessed as prolactin level at 20 nmol administered intranasally by ELISA (reference value: 0.45 +/-0.14 ng/ml). Type of test: functional. The following applies: route nas.
The subject of test [16] is Mus musculus. The test can be described thus: Suppression of restrain stress-induced plasma prolactin level in C57BL/6J mouse assessed as prolactin level at 20 nmol administered intranasally followed by exposure to restraint stress for 40 mins by ELISA (reference value: 2.04 +/-0.95 ng/ml). In kind it is functional. The note with it: route nas.
Test [17] concerns Mus musculus. Put plainly: Suppression of restrain stress-induced plasma prolactin level in C57BL/6J mouse at 200 nmol administered intranasally followed by exposure to restraint stress for 40 mins by ELISA. The following applies: route nas. Type of test: functional, organism-based.
Test [18] concerns Mus musculus. Put plainly: Suppression of restrain stress-induced plasma prolactin level in C57BL/6J mouse at 20 nmol administered intranasally and 50 mins later exposure to restraint stress for 40 mins by ELISA. Type of test: functional, organism-based. The note with it: route nas, time 90.0 min.

The source made the active and inactive calls. The calls are words filed in the database; no cut-off is given here. Non-standard residues stand in square brackets, D forms with d. Residues, ends and D or L forms follow the SMILES beside them. *: point of attachment. Propanoyl(3-cHex) = O=C(CCC1CCCCC1)*; Dab = NCC[C@H](N)C(=O)O Bounds are passed on as bounds.

With `CC(C)C[C@H](NC(=O)CCC1CCCCC1)C(=O)N[C@@H](CC(C)C)C(=O)N[C@@H](CCN)C(=O)N1CCC[C@H]1C(=O)N[C@@H](CCCNC(=N)N)C(=O)N[C@@H](CC(N)=O)C(N)=O` ({Propanoyl(3-cHex)}-LL[Dab]PRN-NH2), the inhibition entry in the test on Mus musculus [1], with Mus musculus [2], in the test with Mus musculus [5] and in the test on Mus musculus [17] was “Active” throughout. The result with Mus musculus [3], with Mus musculus [9], in the test with Mus musculus [10], in the test with Mus musculus [11], in the test with Mus musculus [12] and in the test with Mus musculus [13] was inactive. In addition, the result with Mus musculus [14] was inactive. Also, the Activity in the test with Mus musculus [4] is less than 100%; in the test with Mus musculus [15], less than 0.15 ng/mL; in the test on Mus musculus [16] it was 0.49 ng/mL. Further, the result with Mus musculus [6], in the test with Mus musculus [7] and in the test on Mus musculus [8] was Active. Besides, the inhibition result with Mus musculus [18] is “inactive”.
